In ChEMBL document CHEMBL1124122, “Protoberberine alkaloids as antimalarials” (J Med Chem, 1988):
In brackets after ≈: the same amount, converted by molar mass. Activity calls are given as the source filed them.

How the values were obtained:
Plasmodium falciparum [1] = assay: (§1) In vitro antimalarial activity against Plasmodium falciparum D6; format: functional, organism-based
Outline: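 Parasite growth inhibition read as uptake of tritiated hypoxanthine.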

Plasmodium falciparum [2] = assay: In vitro antimalarial activity against Plasmodium falciparum W2; format: functional, organism-based
Outline: (§2)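 Parasite growth inhibition was read out as uptake of tritiated hypoxanthine.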

Mus musculus [3] = assay: In vivo Mean survival time of Plasmodium berghei parasitized mice dosed at 160 mg/kg; Toxic; format: functional, organism-based; design: dose 160 mg/kg
Outline: (§3)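 Mice were infected with the drug-sensitive P. berghei strain KBG 173 and given the stated dose. T − C is the mean survival time of treated mice beyond that of untreated controls. A compound counts as active only if T − C is ≥ 6.2 days, and toxicity is flagged separately.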

Mus musculus [4] = assay: In vivo Mean survival time of Plasmodium berghei parasitized mice dosed at 40 mg/kg; format: functional
Outline: (§4)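 Mice infected with drug-sensitive Plasmodium berghei strain KBG 173. Result given as T − C: the mean survival time of treated mice beyond that of untreated infected controls. A compound counts as active when T − C is ≥ 6.2 days.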

Mus musculus [5] = assay: In vivo Mean survival time of Plasmodium berghei parasitized mice dosed at 640 mg/kg; Toxic; format: functional, organism-based; design: dose 640 mg/kg; outline: as §3
Mus musculus [6] = assay: In vivo Mean survival time of Plasmodium berghei parasitized mice dosed at 160 mg/kg; format: functional; outline: as §4
Plasmodium falciparum [7] = assay: as §1; format: functional, organism-based; outline: as §2; remark: listed apart in the source
Mus musculus [8] = assay: In vivo Mean survival time of Plasmodium berghei parasitized mice dosed at 40 mg/kg; Not active; format: functional, organism-based; design: dose 40 mg/kg; outline: as §3
Mus musculus [9] = assay: In vivo Mean survival time of Plasmodium berghei parasitized mice dosed at 640 mg/kg; Not active; format: functional, organism-based; design: dose 640 mg/kg; outline: as §3
Mus musculus [10] = assay: In vivo Mean survival time of Plasmodium berghei parasitized mice dosed at 160 mg/kg; Not active; format: functional, organism-based; design: dose 160 mg/kg; outline: as §3
Mus musculus [11] = assay: In vivo Mean survival time of Plasmodium berghei parasitized mice dosed at 640 mg/kg; format: functional; outline: as §4
Plasmodium falciparum [12] = assay: In vitro antimalarial activity against Plasmodium falciparum D6.; format: functional, organism-based; outline: as §2

SMILES	IC50 (Plasmodium falciparum [1]) [µg/mL]	IC50 (Plasmodium falciparum [2]) [µg/mL]	T-C (Mus musculus [3])	T-C (Mus musculus [4]) [days]	T-C (Mus musculus [5])	T-C (Mus musculus [6]) [days]	IC50 (Plasmodium falciparum [7]) [µg/mL]	T-C (Mus musculus [8])	T-C (Mus musculus [9])	T-C (Mus musculus [10])	T-C (Mus musculus [11]) [days]	IC50 (Plasmodium falciparum [12]) [µg/mL]
COc1ccc2c(c1OC)CN1CCc3cc4c(cc3C1=C2)OCO4 [DIHYDROBERBERINE]	0.12 (≈ 0.356 µM)	0.171 (≈ 0.507 µM)	Toxic	-0.2	Toxic							
COc1ccc2cc3[n+](cc2c1OC)CCc1cc2c(cc1-3)OCO2.[Cl-] [BERBERINE CHLORIDE]		0.148		0.6	Toxic	1	0.141					
COc1cc2c(cc1O)CC[n+]1cc3c(OC)c(OC)ccc3cc1-2.[Cl-] [JATRORRHIZINE CHLORIDE]	0.422	1.61						inactive	inactive	inactive		
COc1ccc2c(OC)c3[n+](cc2c1OC)CCc1cc2c(cc1-3)OCO2		0.701		-0.2		-0.2					0.2	0.568
COc1ccc2c(c1OC)C[N+]1([O-])CCc3cc4c(cc3C1C2)OCO4 (stereo not given)	0.565 (≈ 1.59 µM)	0.558 (≈ 1.57 µM)		0		0.2					0	
COc1ccc2c(c1OC)C[N+]1(C)CCc3cc4c(cc3C1C2)OCO4.[I-] (stereo not given)	0.97	1.34						inactive	inactive	inactive		
COc1ccc2c(c1OC)CN1CCc3cc4c(cc3[C@@H]1C2)OCO4 [CANADINE]	0.555 (≈ 1.64 µM)	1.74 (≈ 5.12 µM)		0.1		0.1					0.3	
COc1ccc2c(c1OC)C(C#N)N1CCc3cc4c(cc3C1=C2)OCO4 (stereo not given)		0.143 (≈ 0.395 µM)						inactive	inactive	inactive		0.101 (≈ 0.279 µM)
COc1ccc2cc3n(c(=O)c2c1OC)CCc1cc2c(cc1-3)OCO2 [OXYBERBERINE]		2.01 (≈ 5.71 µM)		0.1		0.5					0.3	0.557 (≈ 1.59 µM)
COc1cc2c(cc1OC)-c1cc3ccc(OC)c(OC)c3c[n+]1CC2.[Cl-] [PALMATINE CHLORIDE]		0.163	Toxic	0.5	Toxic							0.281
